For series [1], the species on record is Mus musculus. Description: Tested for Protection from Acetaminophen-Induced Liver Necrosis in Mice, Number of animals(mice) with grade 4+ liver necrosis was determined after 48 hr.
For series [2], the species on record is Mus musculus. Description: Tested for Protection from Acetaminophen-Induced Liver Necrosis in Mice (18 animals) and the deaths were observed after the 48 hours due to liver necrosis; Death due to hemorrhagic necrosis of the liver. Type of series: functional. In outline: (§1)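 Male Swiss-Webster mice (18–33 g) were randomized and given acetaminophen 750 mg/kg. Protective agents or saline followed 30 min later. Deaths were counted over 48 h with food and water ad libitum, then survivors were killed by cervical dislocation. Livers were formalin-fixed and sectioned, stained with H&E and Gomori reticulum stain, and necrosis was graded 0 to 4+ by Mitchell criteria. Counts pooled up to two independent experiments.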

Series [3] is filed under the species Mus musculus. Description: Tested for Protection from Acetaminophen-Induced Liver Necrosis in Mice, Number of animals(mice) with liver necrosis was determined after 0 hour. Type of series: functional.
Series [4] is filed under the species Mus musculus. Kind of series: Tested for Protection from Acetaminophen-Induced Liver Necrosis in Mice, Number of animals(mice) with grade 3+ liver necrosis was determined after 48 hours.
The species entered for series [5] is Mus musculus. Kind of series: Tested for Protection from Acetaminophen-Induced Liver Necrosis in Mice, Number of animals(mice) with grade 2+ liver necrosis was determined after 48 hours.
The species entered for series [6] is Mus musculus. Description: Tested for Protection from Acetaminophen-Induced Liver Necrosis in Mice (in 10 animals) and the deaths were observed after the 48 hours due to liver necrosis. Type of series: functional. The gist of the method: as §1
The species named for series [7] is Mus musculus. Description: Tested for 17 animals(mice) and the deaths were observed after the 48 hours due to liver necrosis. Type of series: functional. The gist of the method:
as §1

The species entered for series [8] is Mus musculus. Description: Tested for Protection from Acetaminophen-Induced Liver Necrosis in Mice, Number of animals(mice) with liver necrosis was determined after 1 hr. Type of series: functional.
The species named for series [9] is Mus musculus. Description: Tested for Protection from Acetaminophen-Induced Liver Necrosis in Mice (in 18 animals) and the deaths were observed after the 48 hours due to liver necrosis. Type of series: functional. In outline:
as §1

Series [10] is filed under the species Mus musculus. Kind of series: Tested for Protection from Acetaminophen-Induced Liver Necrosis in Mice (in 17 animals) and the deaths were observed after the 48 hours due to liver necrosis. Type of series: functional. In outline: as §1
Series [11] is filed under the species Mus musculus. Kind of series: Tested for 10 animals(mice) and the deaths were observed after the 48 hours due to liver necrosis. Type of series: functional. In outline:
as §1

A short description of series [12]: Lethal dose after intraperitoneal administration in mice was determined. Type of series: toxicity, organism-based. The settings on record: mouse, in vivo, ip.
For series [13], the species on record is Mus musculus. Kind of series: Tested for Protection from Acetaminophen-Induced Liver Necrosis in Mice, necrosis was determined after 3 hour. Type of series: functional.

By LD50 is commonly meant the dose at which mortality reaches 50%. Low readings indicate greater toxicity, high ones lower toxicity.

As for `CC(=O)Nc1ccc(O)cc1.CC1N[C@H](C(=O)O)CS1`, the “No. of animals with grade 4+ liver necrosis” value in the series listed under Mus musculus [1] is listed as 1. This compound had a Deaths in the series listed under Mus musculus [2] of 1. For the same compound, in the series listed under Mus musculus [3], the “No. of animals with liver necrosis” value stood at 17.

On to `CC(=O)Nc1ccc(O)cc1.O=C(O)C1CSCN1`, for which the “No. of animals with grade 4+ liver necrosis” value in the series listed under Mus musculus [1] was 2. Besides, the “No. of animals with grade 3+ liver necrosis” value in the series listed under Mus musculus [4] is 4. Further, the “No. of animals with grade 2+ liver necrosis” value in the series listed under Mus musculus [5] stood at 1. In the series filed under Mus musculus [6], the Deaths stood at 4. Moreover, the “No. of animals with liver necrosis” value in the series filed under Mus musculus [3] was 1.

`CC1N[C@H](C(=O)O)CS1` (some centres not stated): the Deaths in the series filed under Mus musculus [7] is 0. Besides, in the series filed under Mus musculus [3], the “No. of animals with liver necrosis” value came out at 17.

On to `CC(=O)N[C@@H](CS)C(=O)O.CC(=O)Nc1ccc(O)cc1`, for which the entries for the “No. of animals with liver necrosis” value in the series filed under Mus musculus [8] and in the series listed under Mus musculus [3] were 3 and 13, respectively. Besides, the “No. of animals with grade 4+ liver necrosis” value in the series listed under Mus musculus [1] came out at 1. Moreover, the “No. of animals with grade 3+ liver necrosis” value in the series filed under Mus musculus [4] is reported as 1. The Deaths in the series filed under Mus musculus [9] amounted to 1.

As to `CC(=O)Nc1ccc(O)cc1` [ACETAMINOPHEN], the Deaths in the series listed under Mus musculus [10] was 11. Besides, in the series filed under Mus musculus [1], the “No. of animals with grade 4+ liver necrosis” value turned out to be 8. In the series filed under Mus musculus [4], the “No. of animals with grade 3+ liver necrosis” value was 7. In the series listed under Mus musculus [5], the “No. of animals with grade 2+ liver necrosis” value amounted to 1. For the same compound, the “No. of animals with liver necrosis” value in the series filed under Mus musculus [3] worked out at 1.

With `CC(=O)N[C@@H](CS)C(=O)O` [ACETYLCYSTEINE], the Deaths in the series filed under Mus musculus [7] is 0. In addition, the “No. of animals with liver necrosis” value amounted to 2 in the series filed under Mus musculus [8] and 15 in the series filed under Mus musculus [3].

The compound `O=C(O)C1CSCN1` (configuration not stated) [TIMONACIC] displayed a Deaths in the series listed under Mus musculus [11] of 3. In [12], this compound came in with an LD50 of 164 mg/kg. For the same compound, the “No. of animals with liver necrosis” value in the series listed under Mus musculus [13] is 1; in the series filed under Mus musculus [3] it was 9.

(Values after ChEMBL document CHEMBL1122194, “Prodrugs of L-cysteine as liver-protective agents. 2(RS)-Methylthiazolidine-4(R)-carboxylic acid, a latent cysteine” (J Med Chem, 1982).)
